Reference: ChEMBL document CHEMBL3112409, “A novel class of ion displacement ligands as antagonists of the αIIbβ3 receptor that limit conformational reorganization of the receptor” (Bioorg Med Chem Lett, 2014)
Calls of active or inactive are those of the source. No cut-off for these calls is given here. Positions of bridges follow the written chain, without caps; N, C: chain ends. Non-standard residues stand in square brackets, D forms with d. Residues, ends and D or L forms follow the SMILES beside them. hArg = N=C(N)NCCCC[C@H](N)C(=O)O; Mpa = O=C(O)CCS

Legend:
[1] = biological target: T1, Integrin alpha-IIb/beta-3 (Homo sapiens) (UniProt P05106+P08514); details: 10 uM
[2] = Antiplatelet activity in platelet (unknown origin) assessed as inhibition of platelet aggregation; type: functional, cell-based
[3] = biological target: T1, Integrin alpha-IIb/beta-3 (Homo sapiens); assay: Inhibition of […] receptor (unknown origin) assessed as inhibition of platelet adhesion at 50 uM
hERG (KCNH2) = hERG (KCNH2) (Homo sapiens, UniProt Q12809); assay: Inhibition of human ERG channel at 25 uM
[4] = Intrinsic clearance in mouse liver microsomes; type: ADME, Microsome
[5] = Metabolic stability in mouse plasma after 15 mins; type: ADME, cell-free; details: read-out: Stability
Outline: (§1)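 Stability in mouse plasma run in triplicate; percent remaining read at 15, 60 and 120 min.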

[6] = Metabolic stability in mouse plasma after 120 mins; type: ADME, cell-free; details: read-out: Stability
Outline: as §1

[7] = Kinetic solubility of the compound at pH 7.4 by CLND method; type: physicochemical; details: buffer
[8] = Metabolic stability in mouse plasma after 60 mins; type: ADME, cell-free; details: read-out: Stability
Outline: as §1

[9] = biological target: T1, Integrin alpha-IIb/beta-3 (Homo sapiens); assay: Inhibition of […] receptor (unknown origin) assessed as inhibition of platelet adhesion at 1 uM
[10] = Kinetic solubility of the compound at pH 8.5 by CLND method; type: physicochemical; details: buffer
[11] = Thermodynamic solubility of the compound at pH 12 by CLND method; type: physicochemical; details: buffer
Outline: (§2)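 Triplicate solubility measurements in aqueous buffer at the pH named in each line. Quantified by chemiluminescent nitrogen detection (CLND) and reported in μg/mL. An LC method was also run alongside.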

[12] = Kinetic solubility of the compound at pH 6.6 by CLND method; type: physicochemical; details: buffer
[13] = Thermodynamic solubility of the compound at pH 8.5 by CLND method; type: physicochemical; details: buffer
Outline: as §2

Liver microsome [14] = assay: Intrinsic clearance in rat liver microsomes; type: ADME
[15] = Kinetic solubility of the compound at pH 12 by CLND method; type: physicochemical; details: buffer
[16] = Thermodynamic solubility of the compound at pH 6.6 by CLND method; type: physicochemical; details: buffer
Outline: as §2

[17] = Thermodynamic solubility of the compound at pH 7.4 by CLND method; type: physicochemical; details: buffer
Outline: as §2

Liver microsome [18] = assay: Intrinsic clearance in human liver microsomes; type: ADME
Outline: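 Liver microsomal stability run in parallel for mouse, rat and human microsomes. Intrinsic clearance reported in μL/min/mg protein, with microsomal half-life in min.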

[19] = Metabolic stability in mouse hepatocytes assessed as compound remaining after 120 mins; type: ADME, cell-based, Hepatocyte; details: read-out: Stability
[20] = Fraction unbound in whole blood (unknown origin); type: ADME, tissue-based
[21] = biological target: Integrin alpha-V/beta-3 (Homo sapiens) (UniProt P05106+P06756); assay: Antagonist activity at alphaVbeta3 receptor (unknown origin); type: protein-complex assay
[22] = Fraction unbound in plasma (unknown origin); type: ADME, cell-free
[23] = biological target: T1, Integrin alpha-IIb/beta-3 (Homo sapiens); assay: Inhibition of […] receptor (unknown origin) assessed as inhibition of platelet adhesion at 100 uM
[24] = Cmax in dog at 26.5 mg/kg, iv; type: ADME, organism-based, Canis lupus familiaris; set-up: dose 26.5 mg/kg, route intravenous; details: in vivo
[25] = Elimination half life in dog at 53 mg/kg, po; type: ADME, organism-based, Canis lupus familiaris; set-up: dose 53 mg/kg, route oral; details: in vivo, read-out: beta t1/2
[26] = Tmax in dog at 53 mg/kg, po; type: ADME, organism-based, Canis lupus familiaris; set-up: dose 53 mg/kg, route oral; details: in vivo
[27] = Tmax in dog at 26.5 mg/kg, po; type: ADME, organism-based, Canis lupus familiaris; set-up: dose 26.5 mg/kg, route oral; details: in vivo
[28] = AUC (infinity) in dog at 26.5 mg/kg, po; type: ADME, organism-based, Canis lupus familiaris; set-up: time infinity, dose 26.5 mg/kg, route oral; details: plasma
[29] = Oral bioavailability in dog at 26.5 to 53 mg/kg; type: ADME, organism-based, Canis lupus familiaris; details: in vivo
[30] = AUC (infinity) in dog at 26.5 mg/kg, iv; type: ADME, organism-based, Canis lupus familiaris; set-up: time infinity, dose 26.5 mg/kg, route intravenous; details: plasma
Canis familiaris [31] = assay: Volume of distribution in dog at 26.5 mg/kg, po; type: ADME, organism-based, Canis lupus familiaris; set-up: dose 26.5 mg/kg, route oral; details: in vivo
[32] = Volume of distribution in dog at 26.5 mg/kg, iv; type: ADME, organism-based, Canis lupus familiaris; set-up: dose 26.5 mg/kg, route intravenous; details: in vivo
[33] = Cmax in dog at 26.5 mg/kg, po; type: ADME, organism-based, Canis lupus familiaris; set-up: dose 26.5 mg/kg, route oral; details: in vivo
Canis familiaris [34] = assay: Volume of distribution in dog at 53 mg/kg, po; type: ADME, organism-based, Canis lupus familiaris; set-up: dose 53 mg/kg, route oral; details: in vivo
[35] = Clearance in dog at 26.5 mg/kg, po; type: ADME, organism-based, Canis lupus familiaris; set-up: dose 26.5 mg/kg, route oral; details: in vivo
[36] = Terminal elimination rate constant in dog at 26.5 mg/kg, iv; type: ADME, organism-based, Canis lupus familiaris; set-up: dose 26.5 mg/kg, route intravenous; details: in vivo
[37] = AUC (infinity) in dog at 53 mg/kg, po; type: ADME, organism-based, Canis lupus familiaris; set-up: time infinity, dose 53 mg/kg, route oral; details: plasma
[38] = Terminal elimination rate constant in dog at 53 mg/kg, po; type: ADME, organism-based, Canis lupus familiaris; set-up: dose 53 mg/kg, route oral; details: in vivo
[39] = Elimination half life in dog at 26.5 mg/kg, iv; type: ADME, organism-based, Canis lupus familiaris; set-up: dose 26.5 mg/kg, route intravenous; details: in vivo, read-out: beta t1/2
[40] = Terminal elimination rate constant in dog at 26.5 mg/kg, po; type: ADME, organism-based, Canis lupus familiaris; set-up: dose 26.5 mg/kg, route oral; details: in vivo
[41] = Clearance in dog at 26.5 mg/kg, iv; type: ADME, organism-based, Canis lupus familiaris; set-up: dose 26.5 mg/kg, route intravenous; details: in vivo
[42] = Cmax in dog at 53 mg/kg, po; type: ADME, organism-based, Canis lupus familiaris; set-up: dose 53 mg/kg, route oral; details: in vivo
[43] = Clearance in dog at 53 mg/kg, po; type: ADME, organism-based, Canis lupus familiaris; set-up: dose 53 mg/kg, route oral; details: in vivo
[44] = Elimination half life in dog at 26.5 mg/kg, po; type: ADME, organism-based, Canis lupus familiaris; set-up: dose 26.5 mg/kg, route oral; details: in vivo, read-out: beta t1/2
[45] = Tmax in dog at 26.5 mg/kg, iv; type: ADME, organism-based, Canis lupus familiaris; set-up: dose 26.5 mg/kg, route intravenous; details: in vivo

hERG (KCNH2), sequence (Q12809 whole entry): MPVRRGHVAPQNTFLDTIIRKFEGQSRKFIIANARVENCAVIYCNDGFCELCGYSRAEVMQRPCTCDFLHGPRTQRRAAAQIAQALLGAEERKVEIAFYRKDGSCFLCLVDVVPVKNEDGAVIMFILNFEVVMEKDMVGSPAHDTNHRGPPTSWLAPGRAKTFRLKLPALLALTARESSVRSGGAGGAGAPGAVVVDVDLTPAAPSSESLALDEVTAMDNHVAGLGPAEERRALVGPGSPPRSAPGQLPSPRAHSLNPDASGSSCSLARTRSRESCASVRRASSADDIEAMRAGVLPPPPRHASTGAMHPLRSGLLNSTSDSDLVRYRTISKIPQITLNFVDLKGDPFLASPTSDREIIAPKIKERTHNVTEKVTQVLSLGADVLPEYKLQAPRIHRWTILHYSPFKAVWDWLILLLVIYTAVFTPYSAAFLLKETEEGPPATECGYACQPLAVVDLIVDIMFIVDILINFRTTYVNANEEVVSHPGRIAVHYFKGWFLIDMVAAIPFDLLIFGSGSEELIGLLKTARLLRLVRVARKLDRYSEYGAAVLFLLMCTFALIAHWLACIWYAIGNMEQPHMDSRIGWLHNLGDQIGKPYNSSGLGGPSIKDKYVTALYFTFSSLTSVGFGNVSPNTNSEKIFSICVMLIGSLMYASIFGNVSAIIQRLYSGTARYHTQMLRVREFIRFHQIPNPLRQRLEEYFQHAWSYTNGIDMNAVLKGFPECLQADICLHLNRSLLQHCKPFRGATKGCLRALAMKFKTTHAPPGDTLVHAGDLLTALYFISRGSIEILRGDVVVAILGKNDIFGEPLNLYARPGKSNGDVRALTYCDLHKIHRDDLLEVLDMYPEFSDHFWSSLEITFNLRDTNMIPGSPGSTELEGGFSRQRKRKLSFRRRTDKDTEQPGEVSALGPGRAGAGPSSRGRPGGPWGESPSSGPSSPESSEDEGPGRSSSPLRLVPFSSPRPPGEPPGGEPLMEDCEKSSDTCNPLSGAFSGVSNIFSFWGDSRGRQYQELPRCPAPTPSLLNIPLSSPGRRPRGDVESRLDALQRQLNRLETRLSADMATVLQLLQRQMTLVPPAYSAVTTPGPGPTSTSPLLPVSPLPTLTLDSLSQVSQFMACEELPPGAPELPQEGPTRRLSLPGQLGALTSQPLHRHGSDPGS

SMILES: CCCCS(=O)(=O)N[C@@H](Cc1ccc(OCCCCC2CCNCC2)cc1)C(=O)O
- inhibition [1]: 88%

SMILES: N=C(N)NCCCC[C@@H]1NC(=O)CCSSC[C@@H](C(N)=O)NC(=O)[C@@H]2CCCN2C(=O)[C@H](Cc2c[nH]c3ccccc23)NC(=O)[C@H](CC(=O)O)NC(=O)CNC1=O [EPTIFIBATIDE] ([Mpa][hArg]GDWPC-NH2; disulfide 1-7)
- IC50 [2]: 0.012 µM

SMILES: CC(C)(C)c1nn2c(=O)cc(N3CCNCC3)nc2s1
- inhibition [3]: 35%
- IC50 [2]: 4 µM

SMILES: NCC(=O)Nc1cccc(-c2nn3c(=O)cc(N4CCNCC4)nc3s2)c1
- inhibition at 25 µM (hERG (KCNH2)): < 5%
- CLH [4]: 0.684 µL/min/mg
- remaining at 0.25 h [5]: 97.5%
- remaining at 2 h [6]: 84.5%
- Kinetic_solubility [7]: 34.6 µg/mL
- remaining at 1 h [8]: 93.3%
- inhibition [9]: 83%
- Kinetic_solubility [10]: 36.1 µg/mL
- Therm_solubility [11]: > 400 µg/mL
- Kinetic_solubility [12]: 35.8 µg/mL
- Therm_solubility [13]: 46.2 µg/mL
- CLH (Liver microsome [14]): 2.83 µL/min/mg
- Kinetic_solubility [15]: 43.4 µg/mL
- Therm_solubility [16]: 41.8 µg/mL
- Therm_solubility [17]: 28 µg/mL

SMILES: NCC(=O)Nc1cncc(-c2nn3c(=O)cc(N4CCNCC4)nc3s2)c1 [ZALUNFIBAN]
- inhibition at 25 µM (hERG (KCNH2)): < 5%
- remaining at 0.25 h [5]: 100%
- remaining at 2 h [6]: 91.7%
- CLH (Liver microsome [18]): 23.2 µL/min/mg
- Kinetic_solubility [7]: > 57.8 µg/mL
- remaining at 1 h [8]: 99.5%
- remaining at 2 h [19]: > 95%
- inhibition [9]: 93%
- Fu [20]: > 85%
- Kinetic_solubility [10]: > 57.8 µg/mL
- IC50 [2]: 0.045 µM
- Therm_solubility [11]: > 400 µg/mL
- Kinetic_solubility [12]: > 57.8 µg/mL
- Activity [21]: inactive
- Therm_solubility [13]: > 400 µg/mL
- Kinetic_solubility [15]: > 57.8 µg/mL
- Fu [22]: > 30%
- Therm_solubility [16]: 340.4 µg/mL
- Therm_solubility [17]: 239.5 µg/mL

SMILES: O=C(O)CNc1cccc(-c2nn3c(=O)cc(N4CCNCC4)nc3s2)c1
- inhibition [3]: 78%
- IC50 [2]: 2 µM

SMILES: CCc1nn2c(=O)c(F)c(N3CCNCC3)nc2s1
- IC50 [2]: 8.3 µM
- inhibition [23]: 41%

SMILES: O=C(O)c1ccc(-c2nn3c(=O)cc(N4CCNCC4)nc3s2)cc1
- inhibition [3]: 49%
- IC50 [2]: 6.5 µM

SMILES: O=C(O)c1cccc(-c2nn3c(=O)cc(N4CCNCC4)nc3s2)c1
- inhibition [3]: 37%
- IC50 [2]: 80 µM

SMILES: CCc1nn2c(=O)cc(N3CCNCC3)nc2s1
- Cmax [24]: 28800 ng/mL
- half-life [25]: 1.82 h
- Tmax [26]: 0.5 h
- Tmax [27]: 0.555 h
- AUC(0-inf) [28]: 27200 ng·h/mL
- bioavailability [29]: 92%
- AUC(0-inf) [30]: 28000 ng·h/mL
- Vd (Canis familiaris [31]): 3.4669 L/kg
- Vd [32]: 2.37 L/kg
- Cmax [33]: 7800 ng/mL
- Vd (Canis familiaris [34]): 2.9476 L/kg
- IC50 [2]: 4 µM
- CL/F [35]: 16.8 mL/min/kg
- k el [36]: 0.000113 s⁻¹
- AUC(0-inf) [37]: 47200 ng·h/mL
- k el [38]: 0.000107 s⁻¹
- half-life [39]: 1.7 h
- k el [40]: 8e-05 s⁻¹
- clearance [41]: 15.9 mL/min/kg
- Cmax [42]: 11900 ng/mL
- CL/F [43]: 18.7 mL/min/kg
- half-life [44]: 2.45 h
- Tmax [45]: 0.175 h

SMILES: CCc1nn2c(=O)cc(N3CCN(C)CC3)nc2s1
- IC50 [2]: > 100 µM
- inhibition [23]: 35%

SMILES: NCC(=O)Nc1cc(O)cc(-c2nn3c(=O)cc(N4CCNCC4)nc3s2)c1
- inhibition [9]: 69%
- IC50 [2]: 0.1 µM

SMILES: C[C@H](N)C(=O)Nc1cccc(-c2nn3c(=O)cc(N4CCNCC4)nc3s2)c1
- IC50 [2]: 5.87 µM
- inhibition [23]: 66%

SMILES: NCC(=O)Nc1cc(-c2nn3c(=O)cc(N4CCNCC4)nc3s2)ccn1
- inhibition [9]: 98%
- IC50 [2]: 0.033 µM

SMILES: CCc1nn2c(=O)cc(N3CCOCC3)nc2s1
- IC50 [2]: 49 µM
- inhibition [23]: 20%

SMILES: NCC(=O)Nc1cc(CO)cc(-c2nn3c(=O)cc(N4CCNCC4)nc3s2)c1
- inhibition [9]: 89%
- IC50 [2]: 0.075 µM

SMILES: O=c1cc(N2CCNCC2)nc2sc(-c3ccccc3)nn12
- IC50 [2]: 3 µM
- inhibition [23]: 56%

SMILES: CCc1nn2c(=O)cc(N3CCCCC3)nc2s1
- IC50 [2]: > 100 µM
- inhibition [23]: 23%
